Only some compounds are listed: those with a hit (about 2.3% of all), similar ones and a draw of the others.
V1aR counter = agonists of human V1a receptor, primary screen, counter-screen for OXTR agonist project, fluorescence, CHO-V1R cells | 320,000 tested, 0.25% active | activation, % at 3 µM | Fluo-8 calcium fluorescence, agonist mode; 0% DMSO, 100% 3 nM vasopressin | Vasopressin V1a receptor (Homo sapiens), P37288;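 active = activation above the mean activation of all tested compounds plus 3 SD, per screening run, cut at about 20% in these data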;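 also: signal is peak over basal fluorescence ratio across a 100 second FLIPR read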
Target sequence (P37288 whole entry, looked up): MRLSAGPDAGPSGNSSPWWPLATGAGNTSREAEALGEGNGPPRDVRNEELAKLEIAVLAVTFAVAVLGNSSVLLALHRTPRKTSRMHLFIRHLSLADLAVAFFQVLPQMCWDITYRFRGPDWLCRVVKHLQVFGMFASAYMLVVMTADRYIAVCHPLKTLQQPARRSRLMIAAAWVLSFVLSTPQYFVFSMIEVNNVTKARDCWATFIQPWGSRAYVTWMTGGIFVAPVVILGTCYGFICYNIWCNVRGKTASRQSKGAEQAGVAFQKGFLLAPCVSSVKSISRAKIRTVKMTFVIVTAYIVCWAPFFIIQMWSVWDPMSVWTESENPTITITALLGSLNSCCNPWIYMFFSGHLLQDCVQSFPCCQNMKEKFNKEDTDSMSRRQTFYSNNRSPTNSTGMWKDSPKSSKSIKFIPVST
TAAR1 agonist = human TAAR1 agonists, primary screen, Fluo-8 calcium fluorescence, CHO RD-HGA16 cells | 360,000 tested, 0.99% active | activation, % at 3 µM | vehicle wells 0%, saturating PEA agonist 100%;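 active = activation above the mean activation of all test compounds in the run plus 3 SD, cut at about 38% in these data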
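System: CHO RD-HGA16 cells carrying human TAAR1 plus Gα16; Incubation: 17-24 h seeding, 75 min 37 °C dye, 30 min RT; Measured by: Fluo-8 fluorescence, 5 s baseline then 140 s kinetic read; Control set: DMSO and PEA EC100; Replication: single well for each compound.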
TAAR1 antag = human TAAR1 antagonists, primary screen, Fluo-8 calcium fluorescence, CHO RD-HGA16 cells; Trace amine-associated receptor 1 (Homo sapiens), Q96RJ0; antagonist; inhibition, % at 3 µM; 360,000 tested, 1.5% active; AID 624466, 2012;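 active = inhibition above a per-plate cutoff, the mean inhibition of test compounds on that plate plus 3 SD, cut at about 49% in these data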;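 also: 0% = DMSO plus EC80 beta-PEA response and 100% = DMSO alone without agonist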
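Material: CHO RD-HGA16 cells bearing hTAAR1; compound dosing: one-point dosing, 3 µM nominal final; schedule: dye loading 75 min at 37 °C, then 30 min room temperature; measured by: calcium fluorescence with Fluo-8; control set: vehicle and agonist controls; replication: n of 1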
OXTR ag = human OXTR agonists, primary screen, fluorescence, CHO-OTR cells, Fluo-8 calcium; Fluo-8 calcium fluorescence; normalized: DMSO 0%, oxytocin 100%; activation, % at 3 µM; 320,000 tested, 0.32% active; AID 2435, 2010;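 active = activation above the mean of all tested compounds plus 3 SD, cutoff set per screening run, cut at about 20% in these data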;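 also: peak over basal fluorescence ratio from a 100 s FLIPR kinetic read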
OXTR potentiator = human OXTR potentiators, primary screen, fluorescence, CHO-OTR cells, Fluo-8 calcium. 320,000 tested, 0.061% active. Fluo-8 calcium fluorescence, potentiator mode; 0% = oxytocin EC15, 100% = EC100. Oxytocin receptor (Homo sapiens), P30559. activation, % at 3 µM. AID 2445, 2010;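 active = activation above that plate's cutoff, the mean activation of tested compounds plus 3 SD, cut at about 6.6% in these data, passing the limit was not always enough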;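 also: 100% uses oxytocin at 75 nM as the full agonist control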
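Material: human OTR in CHO cells. Compound: 3.0 µM, one dose. Timing: compound 6 min at room temperature before oxytocin, 100 s read. Evaluation: % activation of max/min ratio relative to oxytocin controls. Replication: single well per compound, singlicate. Signal: Fluo-8 calcium dye fluorescence.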
* marks the source's active call; other numbers are inactive results; nt = not tested or not shown.

SMILES | V1aR counter | TAAR1 agonist | TAAR1 antag | OXTR ag | OXTR potentiator
Cc1nn(-c2ccccc2)c2nc(N)c(C#N)c(-c3ccc(O)c(O)c3)c12 | 5.4 | 8.4 | 50.8* | 4.2 | -10.8
CCOC(=O)c1c(C)[nH]c(C(=O)COC(=O)C2CC2)c1C | nt | 1.8 | -1.5 | nt | nt
CCCC(C)(C)C(=O)N1CCC1(C)C(=O)Nc1ccc(OC)c(OC)c1 (stereo not drawn) | nt | 0.2 | 0.6 | nt | nt
CC(C)(C)OC(=O)[C@H](Cc1ccccc1)NC(=O)c1nc[nH]c1C(=O)N1CCN(C(=O)OC(C)(C)C)CC1 | -0.3 | 14.4 | 26.8 | -2.2 | -3.7
Cc1ccc(NC(=O)NCC2CCN(Cc3cccc(Cl)c3)CC2)cc1Cl | 1.9 | 42.0* | 20.1 | 12.9 | -12.5
CCc1ccc(CNC(=O)CCC(=O)n2ncc3cc(C)ccc32)cc1 | -0.2 | 46.6* | 11.6 | 0.8 | -2.4
O=C(Nc1nc2c(s1)CN(Cc1ccccc1)CC2)c1cccc(S(=O)(=O)N2CCc3ccccc32)c1 | 4.0 | 37.7* | 20.9 | 1.3 | -12.6
COc1ccc(Cl)cc1N(CC(=O)Nc1ccccc1C(=O)N1CCOCC1)S(C)(=O)=O | 4.3 | 0.3 | 1.6 | -1.4 | -5.1
O=C(NCc1ccccc1)C1C(c2ccc3c(c2)OCO3)=Nc2ccccc2N1C(=O)c1cccc2ccccc12 (stereo not drawn) | nt | 1.6 | -15.7 | nt | nt
CC(O)CN(CC(C)O)c1ccc2c(c1)Cc1cc([N+](=O)[O-])ccc1-2 (stereo not drawn) | nt | 92.9* | 79.3* | nt | nt
CC(=O)c1cccc(NC(=O)Nc2cccs2)c1 | 5.9 | 42.4* | 28.2 | 3.5 | -20.9
Nc1ncnc2c1ncn2[C@@H]1O[C@H](COP(=O)(O)OP(=O)(O)OP(=O)(O)O)[C@@H](O)[C@H]1O | 77.5* | 15.4 | -1.8 | 68.6* | -24.0
CC(=O)NC(=S)Nc1ccc(NC(=S)NC(=O)c2cccs2)cc1 | 0.6 | -0.2 | -15.8 | -0.2 | -1.5
OC1CCC(Nc2ccn3nc(-c4cccc(Cl)c4)cc3n2)CC1 (stereo not drawn) | nt | 10.7 | -14.6 | nt | nt
CCCCNc1c(-c2ccc(SC(C)CC)c(OC)c2)nc2ccc(Cl)cn12 (stereo not drawn) | -1.5 | -0.3 | 61.6* | -2.1 | -6.9
C=CC[C@@H](CC(=O)N[C@H](CO)Cc1ccccc1)C(=O)N[C@@H](COC(=O)[C@H](CC=C)CC(=O)OC(C)(C)C)Cc1ccccc1 | -1.0 | 13.1 | 50.3* | -1.6 | -7.0
COc1ccccc1/C=N/NC(=O)c1cccc(NC(=O)c2ccccc2C)c1 | 7.6 | 9.6 | 44.1 | 2.6 | -4.8
C/C=C(/C)C(=O)O[C@@H]1c2c(ccc3ccc(=O)oc23)OC(C)(C)[C@@H]1OC(C)=O | 1.4 | 24.9 | 29.1 | -1.4 | -6.8
O=C(NCC1CCCO1)c1ccc2c(=O)n(-c3ccccc3)c(=S)[nH]c2c1 (stereo not drawn) | 1.9 | 5.2 | -13.1 | 0.3 | -9.9
S=C(Nc1ccc(Cl)cc1)NC1CC2CCC(C1)N2Cc1ccccc1 (stereo not drawn) | 14.5 | 25.3 | 20.2 | 20.9* | -11.6
COc1ccc(-c2csc(Nc3ccc(S(=O)(=O)Nc4cc(OC)nc(OC)n4)cc3)n2)cc1 | 0.7 | -1.3 | 34.3 | 5.5 | -10.6
CCCOc1ccc(Cl)cc1/C=C1/C(=O)ON=C1C | 0.7 | 0.6 | -18.2 | 2.1 | -11.4
COC(=O)[C@]12C[C@H](CC(=O)N3CCOCC3)C(=O)N(Cc3ccccc3)C1=C[C@H](C1CCCC1)O[C@@H]2C | nt | 1.0 | -4.1 | nt | nt
COc1ccc(-c2csc(Nc3ccc(S(=O)(=O)Nc4cc(C)on4)cc3)n2)cc1C | 0.1 | 11.7 | 49.0* | -1.2 | -13.3
O=C(c1ncn(Cc2ccccc2)c1C(=O)N1CCc2ccccc2C1)N1CCc2ccccc2C1 | -0.3 | 40.9* | 44.8 | -0.7 | -5.2
COC(=O)c1c(C)[nH]c(C(=O)CN(C)CC(=O)Nc2cccc(F)c2)c1C | 3.4 | 5.4 | -14.6 | 1.9 | -5.3
COc1ccc(CNC(=O)CN(Cc2ccc(Cl)cc2)S(=O)(=O)c2ccccc2)cc1 | 0.0 | 22.4 | 28.9 | 0.5 | -11.4
O=C(Cn1nnc(-c2ccc3c(c2)OCO3)n1)NCc1ccccc1 | 0.8 | 2.6 | -12.2 | -0.1 | -4.7
CCC1(c2ccccc2)NC(=O)N(CC(=O)Nc2cc(S(=O)(=O)N3CCCCCC3)ccc2OC)C1=O (stereo not drawn) | -0.2 | 15.3 | 69.7* | -0.6 | -14.7

Screening results: PubChem BioAssay, The Scripps Research Institute Molecular Screening Center
